This is an account of results in ChEMBL document CHEMBL4811225 (J Med Chem, 2021).

By IC50 is commonly meant the concentration at which inhibition is half-maximal. Usually inhibition stands for the percentage by which the read-out fell short of the control.

Assay [1] addresses Nicotinic acetylcholine receptor alpha6/alpha3/beta4 (Rattus norvegicus, UniProt P04757+P12392+P43143). The class given is cell-based, Oocyte.
In assay [2] the target is Nicotinic acetylcholine receptor alpha6/alpha3/beta2/beta3 (Rattus norvegicus, UniProt P04757+P12390+P12391+P43143). The class given is cell-based, Oocyte.
Assay [3] deals with Neuronal acetylcholine receptor; alpha4/beta4 (Rattus norvegicus, UniProt P09483+P12392). In kind it is cell-based, Oocyte.
The target of assay [4] is Neuronal acetylcholine receptor; alpha3/beta4 (Rattus norvegicus, UniProt P04757+P12392). The class given is cell-based, Oocyte.
Assay [5] has as its target Neuronal acetylcholine receptor; alpha3/beta2 (Rattus norvegicus, UniProt P04757+P12390). In kind it is cell-based, Oocyte.
For assay [6], the target named is Neuronal acetylcholine receptor; alpha4/beta2 (Rattus norvegicus, UniProt P09483+P12390). The class given is cell-based, Oocyte.
The target of assay [7] is Neuronal acetylcholine receptor subunit alpha-7 (Rattus norvegicus, UniProt Q05941). In kind it is cell-based, Oocyte.
The species entered for assay [8] is Rattus norvegicus. As to the kind of experiment: Selectivity ratio of IC50 for rat alpha3beta4 nAChR to IC50 for rat alpha6/alpha3beta4 nAChR. The method, boiled down:
(§1)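 Ratio of each subtype's IC50, from TEVC inhibition of ACh-evoked currents in X. laevis oocytes, to the IC50 at the same species' α6/α3β4 nAChR; IC50 values with 95% CI, n = number of oocytes.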

The species named for assay [9] is Homo sapiens. As to the kind of experiment: Selectivity ratio of IC50 for human alpha2beta2 nAChR to IC50 for human alpha6/alpha3beta4 nAChR. The procedure, abridged:
as §1

The species entered for assay [10] is Rattus norvegicus. Nature of the assay: Selectivity ratio of IC50 for rat alpha4beta4 nAChR to IC50 for rat alpha6/alpha3beta4 nAChR. The method, boiled down:
as §1

For assay [11], the target named is Neuronal acetylcholine receptor subunit alpha-7 (Homo sapiens, UniProt P36544). Nature of the assay: Inhibition of human alpha7 nAChR expressed in Xenopus laevis oocytes assessed as inhibition of acetylcholine-induced current response by two-electrode voltage-clamp method. The class given is cell-based, Oocyte. The method, boiled down:
(§2)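 TEVC on stage IV–V oocytes 1–5 days after equal-ratio cRNA injection (α2β4, α3β4, α4β4, α7). ACh 300 μM, 1 s pulses at 60 s intervals under frog saline perfusion. Peptide perfused to 1 μM, normalized to average of three control responses; higher concentrations by 5 min static bath. IC50 with 95% CI, n oocytes.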
Background: In two-electrode clamp one electrode senses voltage and the other passes current.

The species entered for assay [12] is Homo sapiens. As to the kind of experiment: Selectivity ratio of IC50 for human alpha9alpha10 nAChR to IC50 for human alpha6/alpha3beta4 nAChR. The procedure, abridged:
as §1

Assay [13] has as its target Neuronal acetylcholine receptor; alpha3/beta2 (Homo sapiens, UniProt P17787+P32297). Nature of the assay: Inhibition of human alpha3beta2 nAChR expressed in Xenopus laevis oocytes assessed as inhibition of acetylcholine-induced current response by two-electrode voltage-clamp method. In kind it is cell-based, Oocyte. The procedure, abridged:
(§3)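 Two-electrode voltage clamp of stage IV–V oocytes 1–5 days after equal-ratio cRNA injection; ACh 100 μM (β2-containing subtypes, α9α10), 1 s every 60 s in frog saline. Peptide perfused up to 1 μM, responses normalized to mean of three control responses; above 1 μM, 5 min static bath. IC50 with 95% CI; n = oocytes.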

The target in assay [14] is Neuronal acetylcholine receptor; alpha2/beta2 (Rattus norvegicus, UniProt P12389+P12390). As to the kind of experiment: Inhibition of rat alpha2beta2 nAChR expressed in Xenopus laevis oocytes assessed as inhibition of acetylcholine-induced current response by two-electrode voltage-clamp method. In kind it is cell-based, Oocyte. The method, boiled down: as §3
For assay [15], the species on record is Rattus norvegicus. Nature of the assay: Selectivity ratio of IC50 for rat alpha2beta2 nAChR to IC50 for rat alpha6/alpha3beta4 nAChR. The method, boiled down:
as §1

The species named for assay [16] is Homo sapiens. Nature of the assay: Selectivity ratio of IC50 for human alpha4beta2 nAChR to IC50 for human alpha6/alpha3beta4 nAChR. The method, boiled down:
as §1

Assay [17] concerns Oocyte. As to the kind of experiment: Inhibition of human alpha4beta4 nAChR expressed in Xenopus laevis oocytes assessed as inhibition of acetylcholine-induced current response at 10 uM by two-electrode voltage-clamp method relative to control. The class given is cell-based. The procedure, abridged: (§4)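 Stage IV–V X. laevis oocytes expressing equal-ratio cRNAs of α2β4, α3β4, α4β4 or α7 subunits; TEVC 1–5 days after injection. ACh 300 μM, 1 s at 60 s intervals. 10 μM peptide as 5 min static bath, normalized to ACh response after 5 min bath of control saline; mean ± SD, n = 4.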

The species named for assay [18] is Homo sapiens. Nature of the assay: Selectivity ratio of IC50 for human alpha6/alpha3beta2beta3 nAChR to IC50 for human alpha6/alpha3beta4 nAChR. The method, boiled down:
as §1

In assay [19] the target is Neuronal acetylcholine receptor; alpha9/alpha10 (Homo sapiens, UniProt Q9GZZ6+Q9UGM1). As to the kind of experiment: Inhibition of human alpha9alpha10 nAChR expressed in Xenopus laevis oocytes assessed as inhibition of acetylcholine-induced current response by two-electrode voltage-clamp method. The class given is cell-based, Oocyte. The procedure, abridged: as §3
The target of assay [20] is Neuronal acetylcholine receptor; alpha4/beta4 (Rattus norvegicus) (UniProt P09483+P12392). Nature of the assay: Inhibition of rat alpha4beta4 nAChR expressed in Xenopus laevis oocytes assessed as inhibition of acetylcholine-induced current response at 10 uM by two-electrode voltage-clamp method relative to control. In kind it is cell-based. To be noted: Oocyte. The procedure, abridged:
as §4

The target of assay [21] is Neuronal acetylcholine receptor; alpha4/beta2 (Homo sapiens, UniProt P17787+P43681). As to the kind of experiment: Inhibition of human alpha4beta2 nAChR expressed in Xenopus laevis oocytes assessed as inhibition of acetylcholine-induced current response by two-electrode voltage-clamp method. The class given is cell-based, Oocyte. The method, boiled down:
as §3

For assay [22], the species on record is Rattus norvegicus. Nature of the assay: Selectivity ratio of IC50 for rat alpha4beta2 nAChR to IC50 for rat alpha6/alpha3beta4 nAChR. The procedure, abridged: as §1
Assay [23] has as its target Neuronal acetylcholine receptor; alpha2/beta4 (Rattus norvegicus) (UniProt P12389+P12392). As to the kind of experiment: Inhibition of rat alpha2beta4 nAChR expressed in Xenopus laevis oocytes assessed as inhibition of acetylcholine-induced current response at 10 uM by two-electrode voltage-clamp method relative to control. The class given is cell-based. To be noted: Oocyte. The method, boiled down: as §4

The target in assay [24] is Neuronal acetylcholine receptor; alpha2/beta2 (Homo sapiens, UniProt P17787+Q15822). Nature of the assay: Inhibition of human alpha2beta2 nAChR expressed in Xenopus laevis oocytes assessed as inhibition of acetylcholine-induced current response by two-electrode voltage-clamp method. The class given is cell-based, Oocyte. The procedure, abridged:
as §3

For assay [25], the species on record is Homo sapiens. Nature of the assay: Selectivity ratio of IC50 for human alpha4beta4 nAChR to IC50 for human alpha6/alpha3beta4 nAChR. The procedure, abridged: as §1
Assay [26] is filed under the species Homo sapiens. Nature of the assay: Selectivity ratio of IC50 for human alpha2beta4 nAChR to IC50 for human alpha6/alpha3beta4 nAChR. The procedure, abridged: as §1
For assay [27], the species on record is Rattus norvegicus. Nature of the assay: Selectivity ratio of IC50 for rat alpha2beta4 nAChR to IC50 for rat alpha6/alpha3beta4 nAChR. The procedure, abridged: as §1
For assay [28], the target named is Neuronal acetylcholine receptor; alpha2/beta4 (Rattus norvegicus, UniProt P12389+P12392). As to the kind of experiment: Inhibition of rat alpha2beta4 nAChR expressed in Xenopus laevis oocytes assessed as inhibition of acetylcholine-induced current response by two-electrode voltage-clamp method. The class given is cell-based, Oocyte. The method, boiled down:
as §2

Assay [29] has as its target Neuronal acetylcholine receptor; alpha3/beta4 (Homo sapiens, UniProt P30926+P32297). Nature of the assay: Inhibition of human alpha3beta4 nAChR expressed in Xenopus laevis oocytes assessed as inhibition of acetylcholine-induced current response by two-electrode voltage-clamp method. The class given is cell-based, Oocyte. The method, boiled down: as §2
Assay [30] concerns the target Nicotinic acetylcholine receptor alpha9/alpha10 (Rattus norvegicus, UniProt P43144+Q9JLB5). Nature of the assay: Inhibition of rat alpha9alpha10 nAChR expressed in Xenopus laevis oocytes assessed as inhibition of acetylcholine-induced current response by two-electrode voltage-clamp method. In kind it is cell-based, Oocyte. The method, boiled down:
as §3

Assay [31] has as its target Neuronal acetylcholine receptor; alpha3/alpha6/beta2/beta3 (Homo sapiens, UniProt P17787+P32297+Q05901+Q15825). As to the kind of experiment: Inhibition of human alpha6/alpha3beta2beta3 nAChR expressed in Xenopus laevis oocytes assessed as inhibition of acetylcholine-induced current response by two-electrode voltage-clamp method. In kind it is cell-based, Oocyte. The procedure, abridged:
as §3

Assay [32] is described as follows: Inhibition of human alpha4beta4 nAChR expressed in Xenopus laevis oocytes assessed as inhibition of acetylcholine-induced current response by two-electrode voltage-clamp method. To be noted: Oocyte. In kind it is cell-based. The method, boiled down: as §2

The structures appear in SMILES notation. Where a SMILES comes first, the peptide text is derived from it. Bridges are numbered along the chain shown (N, C = ends).

Chain of Neuronal acetylcholine receptor subunit alpha-7 (Rattus norvegicus, UniProt Q05941) (Q05941 whole entry): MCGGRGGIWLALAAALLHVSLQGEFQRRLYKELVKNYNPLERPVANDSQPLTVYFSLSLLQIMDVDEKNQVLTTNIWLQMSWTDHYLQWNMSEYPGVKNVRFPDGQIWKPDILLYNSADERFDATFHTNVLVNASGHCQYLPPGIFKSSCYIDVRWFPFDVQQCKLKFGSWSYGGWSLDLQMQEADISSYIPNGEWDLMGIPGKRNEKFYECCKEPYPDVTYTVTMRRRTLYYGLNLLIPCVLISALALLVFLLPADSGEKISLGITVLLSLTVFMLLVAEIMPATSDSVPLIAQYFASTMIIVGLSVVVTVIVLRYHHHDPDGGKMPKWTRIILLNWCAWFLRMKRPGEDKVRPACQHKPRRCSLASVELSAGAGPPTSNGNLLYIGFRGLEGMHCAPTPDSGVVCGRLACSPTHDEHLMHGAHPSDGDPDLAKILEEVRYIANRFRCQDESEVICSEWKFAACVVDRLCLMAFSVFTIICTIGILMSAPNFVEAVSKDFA
Chain of Neuronal acetylcholine receptor; alpha3/beta4 (Rattus norvegicus, UniProt P04757+P12392) (P04757 whole entry): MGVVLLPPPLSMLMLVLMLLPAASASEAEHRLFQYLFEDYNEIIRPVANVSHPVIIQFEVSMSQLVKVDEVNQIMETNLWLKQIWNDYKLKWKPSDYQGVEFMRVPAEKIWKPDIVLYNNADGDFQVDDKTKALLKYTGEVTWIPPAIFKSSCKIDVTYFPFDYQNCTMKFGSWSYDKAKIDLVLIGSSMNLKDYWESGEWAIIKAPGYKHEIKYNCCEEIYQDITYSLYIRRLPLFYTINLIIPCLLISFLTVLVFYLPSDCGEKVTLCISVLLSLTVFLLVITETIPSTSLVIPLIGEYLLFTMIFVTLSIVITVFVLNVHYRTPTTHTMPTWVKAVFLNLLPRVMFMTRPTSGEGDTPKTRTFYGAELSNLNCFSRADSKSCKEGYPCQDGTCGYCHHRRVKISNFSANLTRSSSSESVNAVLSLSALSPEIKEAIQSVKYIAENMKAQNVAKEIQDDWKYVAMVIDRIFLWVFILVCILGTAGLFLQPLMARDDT
Chain of Neuronal acetylcholine receptor; alpha3/beta4 (Rattus norvegicus, UniProt P04757+P12392) (P12392 whole entry): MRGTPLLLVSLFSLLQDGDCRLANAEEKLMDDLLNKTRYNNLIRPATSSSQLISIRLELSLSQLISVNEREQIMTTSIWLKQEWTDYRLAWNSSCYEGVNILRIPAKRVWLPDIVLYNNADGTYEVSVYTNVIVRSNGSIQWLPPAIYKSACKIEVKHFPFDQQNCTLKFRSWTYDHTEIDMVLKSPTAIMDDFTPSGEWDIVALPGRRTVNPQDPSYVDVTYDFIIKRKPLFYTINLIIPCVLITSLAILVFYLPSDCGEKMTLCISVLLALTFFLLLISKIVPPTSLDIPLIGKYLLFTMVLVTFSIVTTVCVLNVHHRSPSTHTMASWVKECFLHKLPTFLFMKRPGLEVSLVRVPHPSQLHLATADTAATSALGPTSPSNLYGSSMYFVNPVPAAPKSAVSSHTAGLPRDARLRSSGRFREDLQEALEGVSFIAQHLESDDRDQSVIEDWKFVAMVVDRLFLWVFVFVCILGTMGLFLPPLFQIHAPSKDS
Chain of Neuronal acetylcholine receptor; alpha3/beta2 (Rattus norvegicus, UniProt P04757+P12390) (P04757 whole entry): as the sequence (P04757 whole entry) above
Chain of Neuronal acetylcholine receptor; alpha3/beta2 (Rattus norvegicus, UniProt P04757+P12390) (P12390 whole entry): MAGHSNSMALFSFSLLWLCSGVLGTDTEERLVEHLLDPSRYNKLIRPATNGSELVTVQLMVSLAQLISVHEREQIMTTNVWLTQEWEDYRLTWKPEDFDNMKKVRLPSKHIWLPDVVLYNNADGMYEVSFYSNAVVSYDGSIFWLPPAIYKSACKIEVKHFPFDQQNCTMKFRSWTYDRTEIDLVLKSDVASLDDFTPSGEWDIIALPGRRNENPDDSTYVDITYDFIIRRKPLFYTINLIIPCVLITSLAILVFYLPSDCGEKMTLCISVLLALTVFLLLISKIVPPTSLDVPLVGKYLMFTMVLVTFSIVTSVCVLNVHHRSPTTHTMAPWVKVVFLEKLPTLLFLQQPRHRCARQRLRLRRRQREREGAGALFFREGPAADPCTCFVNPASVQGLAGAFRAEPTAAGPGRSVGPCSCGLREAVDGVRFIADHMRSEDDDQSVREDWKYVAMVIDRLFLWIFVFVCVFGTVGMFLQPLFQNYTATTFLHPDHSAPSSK
Chain of Nicotinic acetylcholine receptor alpha6/alpha3/beta2/beta3 (P04757 whole entry): as the sequence (P04757 whole entry) above
Chain of Nicotinic acetylcholine receptor alpha6/alpha3/beta2/beta3 (P12390 whole entry): as the sequence (P12390 whole entry) above
Chain of Nicotinic acetylcholine receptor alpha6/alpha3/beta2/beta3 (P12391 whole entry): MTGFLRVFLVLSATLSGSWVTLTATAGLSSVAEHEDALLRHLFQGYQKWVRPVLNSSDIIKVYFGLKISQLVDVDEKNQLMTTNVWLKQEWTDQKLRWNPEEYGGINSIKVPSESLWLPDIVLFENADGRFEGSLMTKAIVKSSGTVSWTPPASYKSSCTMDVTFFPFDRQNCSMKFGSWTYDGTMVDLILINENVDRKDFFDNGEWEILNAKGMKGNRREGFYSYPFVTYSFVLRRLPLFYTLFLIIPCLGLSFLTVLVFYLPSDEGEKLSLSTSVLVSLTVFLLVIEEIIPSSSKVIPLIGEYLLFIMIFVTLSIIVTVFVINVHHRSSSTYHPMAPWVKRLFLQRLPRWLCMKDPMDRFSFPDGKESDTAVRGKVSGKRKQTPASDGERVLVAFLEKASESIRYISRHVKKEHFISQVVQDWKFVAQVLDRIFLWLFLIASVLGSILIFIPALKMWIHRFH
Chain of Nicotinic acetylcholine receptor alpha6/alpha3/beta2/beta3 (P43143 whole entry): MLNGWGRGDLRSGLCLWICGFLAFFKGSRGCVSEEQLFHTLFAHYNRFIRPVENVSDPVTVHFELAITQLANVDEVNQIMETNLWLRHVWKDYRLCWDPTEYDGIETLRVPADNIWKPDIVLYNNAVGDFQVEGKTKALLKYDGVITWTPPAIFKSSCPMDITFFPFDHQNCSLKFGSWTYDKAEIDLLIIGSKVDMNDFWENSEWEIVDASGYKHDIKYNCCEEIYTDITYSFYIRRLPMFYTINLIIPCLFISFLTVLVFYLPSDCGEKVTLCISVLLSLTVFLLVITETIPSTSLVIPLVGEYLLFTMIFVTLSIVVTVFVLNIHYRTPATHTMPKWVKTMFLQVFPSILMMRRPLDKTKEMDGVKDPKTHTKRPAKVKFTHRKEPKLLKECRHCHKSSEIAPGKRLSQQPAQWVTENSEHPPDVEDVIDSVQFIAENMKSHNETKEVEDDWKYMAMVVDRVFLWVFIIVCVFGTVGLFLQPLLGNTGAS
Chain of Neuronal acetylcholine receptor subunit alpha-7 (Homo sapiens, UniProt P36544) (P36544 whole entry, the tested form may be a part): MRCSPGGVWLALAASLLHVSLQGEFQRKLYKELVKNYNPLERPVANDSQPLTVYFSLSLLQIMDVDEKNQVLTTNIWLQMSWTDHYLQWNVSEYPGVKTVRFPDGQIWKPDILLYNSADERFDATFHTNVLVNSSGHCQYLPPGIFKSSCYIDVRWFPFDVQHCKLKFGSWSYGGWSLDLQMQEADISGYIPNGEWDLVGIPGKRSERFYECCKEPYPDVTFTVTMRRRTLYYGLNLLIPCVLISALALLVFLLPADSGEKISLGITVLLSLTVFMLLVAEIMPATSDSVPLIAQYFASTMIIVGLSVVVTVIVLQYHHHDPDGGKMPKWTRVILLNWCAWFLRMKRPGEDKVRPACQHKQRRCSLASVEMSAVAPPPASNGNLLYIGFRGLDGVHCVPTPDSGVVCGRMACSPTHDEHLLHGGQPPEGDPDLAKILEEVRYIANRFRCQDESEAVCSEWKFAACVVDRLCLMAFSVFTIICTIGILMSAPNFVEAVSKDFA

`CC(C)C[C@@H]1NC(=O)[C@H](C)NC(=O)[C@@H]2CCCN2C(=O)[C@H](CCC(=O)O)NC(=O)[C@H](CCCNC(=N)N)NC(=O)[C@H](C)NC(=O)[C@H](Cc2cnc[nH]2)NC(=O)[C@@H]2CSSC[C@H](NC(=O)CN)C(=O)N[C@@H](CSSC[C@@H](C(N)=O)NC1=O)C(=O)N[C@@H](CO)C(=O)N[C@@H](Cc1cnc[nH]1)C(=O)N1CCC[C@H]1C(=O)N[C@@H](Cc1cnc[nH]1)C(=O)N2` (H-GCCSHPHCHAREPALC-NH2; disulfide 2-8, 3-16): the IC50 is 0.0438 µM in [1]; 0.0438 µM in [2]; more than 10 µM in assay [3]; more than 10 µM in assay [4]; more than 10 µM in [5]; more than 10 µM in assay [6]. This compound also displayed an IC50 in [7] of more than 10 µM.
With `CC(C)C[C@@H]1NC(=O)[C@H](C)NC(=O)[C@H](CCCNC(=N)N)NC(=O)[C@H](Cc2cnc[nH]2)NC(=O)[C@H](CCCNC(=N)N)NC(=O)[C@H](C)NC(=O)[C@H](CCCNC(=N)N)NC(=O)[C@@H]2CSSC[C@H](NC(=O)CN)C(=O)N[C@@H](CSSC[C@@H](C(N)=O)NC1=O)C(=O)N[C@@H](CO)C(=O)N[C@@H](Cc1cnc[nH]1)C(=O)N1CCC[C@H]1C(=O)N[C@@H](C(C)C)C(=O)N2` (H-GCCSHPVCRARHRALC-NH2; disulfide 2-8, 3-16), the Ratio IC50 is more than 3180 in [8]; more than 1800 in assay [9]; more than 3180 in assay [10]; 104 in assay [12]; more than 3180 in assay [15]; more than 1800 in assay [16]. Further, the Ratio IC50 was 1 in [18]; more than 3180 in assay [22]; more than 1800 in assay [25]; more than 1800 in assay [26]; more than 3180 in assay [27]. Moreover, the IC50 was more than 10 µM in assay [1]; 5.56 µM in assay [11]; 12.2 µM in [13]; more than 10 µM in [14]; 0.576 µM in [19]; 0.00314 µM in [2]. Further, the IC50 in assay [21] was more than 10 µM; in assay [4], more than 10 µM; in assay [24], more than 10 µM; in assay [5], 9.51 µM; in assay [6], more than 10 µM; in assay [28], more than 10 µM. The IC50 in assay [29] was 9.06 µM; in [7], 3.94 µM; in assay [30], 0.667 µM; in [31], 0.00555 µM; in [32], more than 10 µM. Besides, the figures for the inhibition in [17], in [20] and in [23] were 92%, 82% and 85%, respectively.
